Assay results as given in ChEMBL document CHEMBL3822407, “Design, synthesis and antiproliferative activity of novel 5-nitropyrimidine-2,4-diamine derivatives bearing alkyl acetate moiety” (Eur J Med Chem, 2016).
Values after ≈ are worked out from the molar mass of the structure shown.

How the values were obtained:
[1] = test system: A549; assay: Antiproliferative activity against human A549 cells after 48 hrs by MTT assay; type: functional, cell-based; conditions: A549, 48 h
Summary of the method: (§1)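 Cells kept in DMEM with 10% FBS and plated at 5 × 10³ per well, then allowed 24 h to attach at 37 °C. Compounds were dissolved as 20 mM DMSO stocks, diluted in medium to a range of concentrations, and applied for 48 h at 37 °C under 5% CO2, with 0.1% DMSO as control. MTT was added for 4 h, formazan dissolved in DMSO, and A570 read. IC50 is the mean of three independent experiments run in quadruplicate.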

[2] = test system: MCF7; assay: Antiproliferative activity against human MCF7 cells after 48 hrs by MTT assay; type: functional, cell-based; conditions: MCF7, 48 h; summary of the method: as §1
[3] = test system: HepG2; assay: Antiproliferative activity against human HepG2 cells after 48 hrs by MTT assay; type: functional, cell-based; conditions: HepG2, 48 h; summary of the method: as §1
[4] = test system: MDA-MB-231; assay: Antiproliferative activity against human MDA-MB-231 cells after 48 hrs by MTT assay; type: functional, cell-based; conditions: MDA-MB-231, 48 h; summary of the method: as §1
[5] = test system: HepG2; assay: Potency index, ratio of fluorouracil IC50 to compound IC50 for human HepG2 cells; type: functional
[6] = test system: HepG2; assay: Cell cycle arrest in human HepG2 cells assessed as accumulation at G2/M phase after 48 hrs by propidium iodide staining based flow cytometry; type: functional
Summary of the method: (§2)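 HepG2 cells grown to about 70% confluence and exposed to […] of compound for 48 h. Cells were then trypsinized, washed in PBS and fixed overnight in ice-cold 70% ethanol. They were treated with RNase (50, final) at 37 °C for 30 min, stained with propidium iodide (50, final), and phase distribution was measured by flow cytometry.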

[7] = test system: HepG2; assay: Cell cycle arrest in human HepG2 cells assessed as accumulation at G0/G1 phase at 20 uM after 48 hrs by propidium iodide staining based flow cytometry (reference value: 44.28%); type: functional; summary of the method: as §2
[8] = Solubility in water at pH 1; type: physicochemical
[9] = test system: HepG2; assay: Cell cycle arrest in human HepG2 cells assessed as accumulation at G0/G1 phase at 1 uM after 48 hrs by propidium iodide staining based flow cytometry (reference value: 44.28%); type: functional; summary of the method: as §2
[10] = test system: HepG2; assay: Cell cycle arrest in human HepG2 cells assessed as accumulation at G2/M phase at 5 uM after 48 hrs by propidium iodide staining based flow cytometry (reference value: 21.54%); type: functional; summary of the method: as §2
[11] = test system: HepG2; assay: Cell cycle arrest in human HepG2 cells assessed as accumulation at subG1 phase at 10 uM after 48 hrs by propidium iodide staining based flow cytometry (reference value: 2.09%); type: functional; summary of the method: as §2
[12] = test system: HepG2; assay: Cell cycle arrest in human HepG2 cells assessed as accumulation at G0/G1 phase at 10 uM after 48 hrs by propidium iodide staining based flow cytometry (reference value: 44.28%); type: functional; summary of the method: as §2
[13] = test system: HepG2; assay: Cell cycle arrest in human HepG2 cells assessed as accumulation at subG1 phase at 5 uM after 48 hrs by propidium iodide staining based flow cytometry (reference value: 2.09%); type: functional; summary of the method: as §2
[14] = test system: HepG2; assay: Cell cycle arrest in human HepG2 cells assessed as accumulation at S phase at 20 uM after 48 hrs by propidium iodide staining based flow cytometry (reference value: 28.95%); type: functional; summary of the method: as §2
[15] = Solubility in water at pH 6.4; type: physicochemical
[16] = test system: HepG2; assay: Cell cycle arrest in human HepG2 cells assessed as accumulation at G0/G1 phase at 5 uM after 48 hrs by propidium iodide staining based flow cytometry (reference value: 44.28%); type: functional; summary of the method: as §2
[17] = test system: HepG2; assay: Cell cycle arrest in human HepG2 cells assessed as accumulation at S phase at 10 uM after 48 hrs by propidium iodide staining based flow cytometry (reference value: 28.95%); type: functional; summary of the method: as §2
[18] = test system: HepG2; assay: Cell cycle arrest in human HepG2 cells assessed as accumulation at subG1 phase at 1 uM after 48 hrs by propidium iodide staining based flow cytometry (reference value: 2.09%); type: functional; summary of the method: as §2
[19] = test system: HepG2; assay: Cell cycle arrest in human HepG2 cells assessed as accumulation at G2/M phase at 10 uM after 48 hrs by propidium iodide staining based flow cytometry (reference value: 21.54%); type: functional; summary of the method: as §2
[20] = test system: HepG2; assay: Cell cycle arrest in human HepG2 cells assessed as accumulation at G2/M phase at 20 uM after 48 hrs by propidium iodide staining based flow cytometry (reference value: 21.54%); type: functional; summary of the method: as §2
[21] = test system: HepG2; assay: Cell cycle arrest in human HepG2 cells assessed as accumulation at S phase at 1 uM after 48 hrs by propidium iodide staining based flow cytometry (reference value: 28.95%); type: functional; summary of the method: as §2
[22] = test system: HepG2; assay: Cell cycle arrest in human HepG2 cells assessed as accumulation at S phase at 5 uM after 48 hrs by propidium iodide staining based flow cytometry (reference value: 28.95%); type: functional; summary of the method: as §2
[23] = test system: HepG2; assay: Cell cycle arrest in human HepG2 cells assessed as accumulation at subG1 phase at 20 uM after 48 hrs by propidium iodide staining based flow cytometry (reference value: 2.09%); type: functional; summary of the method: as §2
[24] = test system: HepG2; assay: Cell cycle arrest in human HepG2 cells assessed as accumulation at G2/M phase at 1 uM after 48 hrs by propidium iodide staining based flow cytometry (reference value: 21.54%); type: functional; summary of the method: as §2

Structure (SMILES)	IC50 [1] [µM]	IC50 [2] [µM]	IC50 [3] [µM]	IC50 [4] [µM]	also measured
COC(=O)CN(C)c1nc(Nc2cccc(OC)c2)ncc1[N+](=O)[O-]	31.9	93.7	73.4	58	–
CCOC(=O)CN(Cc1ccccc1)c1nc(Nc2ccc(Cl)cc2)ncc1[N+](=O)[O-]	> 100	> 100	30.9	34.4	–
CCOC(=O)CNc1nc(Nc2ccccc2)ncc1[N+](=O)[O-]	> 100	> 100	> 100	54.3	–
COC(=O)CN(C)c1nc(NC2CCN(S(C)(=O)=O)CC2)ncc1[N+](=O)[O-]	> 100	> 100	> 100	59.6	–
CCOC(=O)CN(Cc1ccccc1)c1nc(NCc2ccccc2)ncc1[N+](=O)[O-]	> 100	> 100	20.9	82.4	–
CCOC(=O)CNc1nc(NC2CCN(S(C)(=O)=O)CC2)ncc1[N+](=O)[O-]	> 100	> 100	> 100	80.7	–
CCOC(=O)CNc1ncc([N+](=O)[O-])c(N(CC(=O)OCC)Cc2ccccc2)n1	> 100	> 100	44.5	92.5	–
CCOC(=O)CNc1nc(Nc2ccc(Cl)cc2)ncc1[N+](=O)[O-]	> 100	> 100	> 100	55.5	–
CCOC(=O)CNc1nc(Nc2cccc(OC)c2)ncc1[N+](=O)[O-]	36.1	35.8	> 100	31.3	–
CCOC(=O)CNc1nc(Nc2ccc(OC)cc2)ncc1[N+](=O)[O-]	> 100	> 100	> 100	32.6	–
CCOC(=O)CN(Cc1ccccc1)c1nc(NC2CCN(S(C)(=O)=O)CC2)ncc1[N+](=O)[O-]	> 100	> 100	57.1	75.8	–
COC(=O)CN(C)c1nc(NCCc2ccccc2)ncc1[N+](=O)[O-]	37	32.5	86.7	44.8	–
CCOC(=O)CNc1nc(NCc2ccccc2)ncc1[N+](=O)[O-]	74.4	52.4	> 100	22.3	–
COC(=O)CN(C)c1nc(Nc2ccccc2)ncc1[N+](=O)[O-]	> 100	> 100	> 100	> 100	–
CCOC(=O)CN(Cc1ccccc1)c1nc(Nc2ccccc2)ncc1[N+](=O)[O-]	> 100	> 100	44.4	> 100	–
COC(=O)CN(C)c1nc(Nc2ccc(Cl)cc2)ncc1[N+](=O)[O-]	23.5	60.7	49.8	21.2	–
CCOC(=O)CN(Cc1ccccc1)c1nc(NCc2cccc(OC)c2)ncc1[N+](=O)[O-]	> 100	57.4	33.6	80.7	–
CCOC(=O)CN(Cc1ccccc1)c1nc(Nc2cccc(OC)c2)ncc1[N+](=O)[O-]	> 100	> 100	27.6	47.2	–
COC(=O)CN(C)c1nc(Nc2cc(OC)c(OC)c(OC)c2)ncc1[N+](=O)[O-]	> 100	42	26.2	25.9	–
CCOC(=O)CN(Cc1ccccc1)c1nc(Nc2cc(OC)c(OC)c(OC)c2)ncc1[N+](=O)[O-]	> 100	> 100	37.8	40.4	–
CCOC(=O)CN(Cc1ccccc1)c1nc(NCCc2ccccc2)ncc1[N+](=O)[O-]	87.3	21	10.4	22.3	Ratio IC50 [5]: 3; Activity [6]: Dose-dependent effect; Activity [7]: 29.86%; solubility [8]: 80.5 µg/mL (≈ 185 µM); Activity [9]: 34.03%; Activity [10]: 30.83%; Activity [11]: 4.8%; Activity [12]: 30.91%; Activity [13]: 3.85%; Activity [14]: 25.75%; solubility [15]: 3 µg/mL (≈ 6.89 µM); Activity [16]: 31.26%; Activity [17]: 27.02%; Activity [18]: 5.08%; Activity [19]: 31.94%; Activity [20]: 36.85%; Activity [21]: 28.08%; Activity [22]: 28.28%; Activity [23]: 4.91%; Activity [24]: 25.46%
CCOC(=O)CNc1nc(NCCc2ccccc2)ncc1[N+](=O)[O-]	48.2	> 100	71.1	21.9	–
O=c1[nH]cc(F)c(=O)[nH]1 [FLUOROURACIL]	–	30.4	–	–	–
COC(=O)CN(C)c1nc(NCc2ccccc2)ncc1[N+](=O)[O-]	79.4	85.9	> 100	61.1	–
